Test results taken from ChEMBL document CHEMBL1629486, “Antimicrobial, antitumor and 5α-reductase inhibitor activities of some hydrazonoyl substituted pyrimidinones” (Eur J Med Chem, 2010).

How the values were obtained:
Format in all cases: functional
[1] = test system: Rattus norvegicus; assay: Effect on circulating testosterone and dihydrotestosterone level in sc dosed Sprague-Dawley rat by radioimmunoassay
Procedure, shortened: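 Rats were given a range of doses of the 5α-reductase inhibitors. Serum testosterone and DHT were measured by radioimmunoassay with specific antisera, without prior chromatography. Serum (0.5 mL) was extracted with 2 mL peroxide-free diethyl ether by shaking for 60 s. Levels were compared with vehicle-treated controls, and ED50 was derived.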

[2] = test system: Penicillium italicum; assay: Antimicrobial activity against Penicillium italicum at 1 to 5 ug/ml by agar well diffusion method
Procedure, shortened: (§1)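 Agar well diffusion against bacteria and fungi. Inhibition zone is scored beyond the control: ++ 0.6–1.0 cm, + 0.1–0.5 cm, 0 no inhibition.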

[3] = test system: IGROV-1; assay: Growth inhibition of human IGROV1 cells assessed as cell growth at 1 M after 48 hrs by sulforhodamine B assay; set-up: scale not given: the % may be the effect or the level left
Procedure, shortened: (§2)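 NCI 60-cell screen at a single high dose. Cells are grown in RPMI 1640 with 5% FBS and 2 mM L-glutamine, then plated at 5000–40,000 cells/well and held 24 h at 37 °C in 5% CO2 at 100% humidity. Drug is then added and plates are incubated another 48 h, with SRB staining as read-out. Results are given as growth percent (100 = no inhibition, 0 = no net growth, negative = lethality).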

[4] = test system: EKVX; assay: Growth inhibition of human EKVX cells assessed as cell growth at 1 M after 48 hrs by sulforhodamine B assay; set-up: scale not given: the % may be the effect or the level left; procedure, shortened: as §2
[5] = test system: HCT-15; assay: Growth inhibition of human HCT15 cells assessed as cell growth at 1 M after 48 hrs by sulforhodamine B assay; set-up: scale not given: the % may be the effect or the level left; procedure, shortened: as §2
[6] = test system: SNB-19; assay: Growth inhibition of human SNB19 cells assessed as cell growth at 1 M after 48 hrs by sulforhodamine B assay; set-up: scale not given: the % may be the effect or the level left
Procedure, shortened: (§3)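 NCI 60-cell panel screen, single dose (1.0 M as printed). Cells grown in RPMI 1640 with 5% fetal bovine serum and 2 mM L-glutamine, seeded at 5000–40,000 cells/well, preincubated 24 h at 37 °C in 5% CO2 at 100% humidity, then exposed to compound for 48 h. Sulforhodamine B staining read-out. Result given as growth percent: 100 = no inhibition, 0 = no net growth, negative = lethality.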

[7] = test system: Malme-3M; assay: Growth inhibition of human MALME-3M cells assessed as cell growth at 1 M after 48 hrs by sulforhodamine B assay; set-up: scale not given: the % may be the effect or the level left; procedure, shortened: as §2
[8] = test system: UACC-62; assay: Growth inhibition of human UACC62 cells assessed as cell growth at 1 M after 48 hrs by sulforhodamine B assay; set-up: scale not given: the % may be the effect or the level left; procedure, shortened: as §3
[9] = test system: SK-MEL-5; assay: Growth inhibition of human SK-MEL-5 cells assessed as cell growth at 1 M after 48 hrs by sulforhodamine B assay; set-up: scale not given: the % may be the effect or the level left; procedure, shortened: as §3
[10] = test system: Pseudomonas aeruginosa; assay: Antimicrobial activity against Pseudomonas aeruginosa at 1 to 5 ug/ml by agar well diffusion method; procedure, shortened: as §1
[11] = test system: COLO 205; assay: Growth inhibition of human COLO205 cells assessed as cell growth at 1 M after 48 hrs by sulforhodamine B assay; set-up: scale not given: the % may be the effect or the level left; procedure, shortened: as §2
[12] = Growth inhibition of human […] cells assessed as cell growth at 1 M after 48 hrs by sulforhodamine B assay; set-up: scale not given: the % may be the effect or the level left; procedure, shortened: as §2
[13] = test system: SK-MEL-28; assay: Growth inhibition of human SK-MEL-28 cells assessed as cell growth at 1 M after 48 hrs by sulforhodamine B assay; set-up: scale not given: the % may be the effect or the level left; procedure, shortened: as §3
[14] = test system: SF-539; assay: Growth inhibition of human SF539 cells assessed as cell growth at 1 M after 48 hrs by sulforhodamine B assay; set-up: scale not given: the % may be the effect or the level left; procedure, shortened: as §3
[15] = test system: SK-OV-3; assay: Growth inhibition of human SKOV3 cells assessed as cell growth at 1 M after 48 hrs by sulforhodamine B assay; set-up: scale not given: the % may be the effect or the level left; procedure, shortened: as §3
[16] = test system: Aspergillus fumigatus; assay: Antimicrobial activity against Aspergillus fumigatus at 1 to 5 ug/ml by agar well diffusion method; procedure, shortened: as §1
[17] = test system: A549; assay: Growth inhibition of human A549 cells assessed as cell growth at 1 M after 48 hrs by sulforhodamine B assay; set-up: scale not given: the % may be the effect or the level left; procedure, shortened: as §2
[18] = test system: M14; assay: Growth inhibition of human M14 cells assessed as cell growth at 1 M after 48 hrs by sulforhodamine B assay; set-up: scale not given: the % may be the effect or the level left; procedure, shortened: as §2
[19] = test system: ACHN; assay: Growth inhibition of human ACHN cells assessed as cell growth at 1 M after 48 hrs by sulforhodamine B assay; set-up: scale not given: the % may be the effect or the level left; procedure, shortened: as §2
[20] = test system: SF-295; assay: Growth inhibition of human SF295 cells assessed as cell growth at 1 M after 48 hrs by sulforhodamine B assay; set-up: scale not given: the % may be the effect or the level left; procedure, shortened: as §3
[21] = test system: U-251; assay: Growth inhibition of human U251 cells assessed as cell growth at 1 M after 48 hrs by sulforhodamine B assay; set-up: scale not given: the % may be the effect or the level left; procedure, shortened: as §3
[22] = test system: PC-3; assay: Growth inhibition of human PC3 cells assessed as cell growth at 1 M after 48 hrs by sulforhodamine B assay; set-up: scale not given: the % may be the effect or the level left; procedure, shortened: as §2
[23] = test system: HL-60(TB); assay: Growth inhibition of human HL-60(TB) cells assessed as cell growth at 1 M after 48 hrs by sulforhodamine B assay; set-up: scale not given: the % may be the effect or the level left
Procedure, shortened: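 NCI 60-cell panel, single-dose screen. Cells grown in RPMI 1640 with 5% fetal bovine serum and 2 mM L-glutamine, seeded at 5000–40,000 cells/well and preincubated 24 h at 37 °C in 5% CO2 before drug. Exposure 48 h, then sulforhodamine B staining. Read-out is growth percent: 100 = no inhibition, 0 = no net growth, negative = lethality.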

[24] = test system: K562; assay: Growth inhibition of human K562 cells assessed as cell growth at 1 M after 48 hrs by sulforhodamine B assay; set-up: scale not given: the % may be the effect or the level left; procedure, shortened: as §2
[25] = test system: OVCAR-4; assay: Growth inhibition of human OVCAR4 cells assessed as cell growth at 1 M after 48 hrs by sulforhodamine B assay; set-up: scale not given: the % may be the effect or the level left; procedure, shortened: as §2
[26] = test system: Bacillus subtilis; assay: Antimicrobial activity against Bacillus subtilis at 1 to 5 ug/ml by agar well diffusion method; procedure, shortened: as §1
[27] = test system: NCI/ADR-RES; assay: Growth inhibition of human NCI/ADR-RES cells assessed as cell growth at 1 M after 48 hrs by sulforhodamine B assay; set-up: scale not given: the % may be the effect or the level left; procedure, shortened: as §2
[28] = test system: OVCAR-8; assay: Growth inhibition of human OVCAR8 cells assessed as cell growth at 1 M after 48 hrs by sulforhodamine B assay; set-up: scale not given: the % may be the effect or the level left; procedure, shortened: as §2
[29] = test system: NCI-H460; assay: Growth inhibition of human NCI-H460 cells assessed as cell growth at 1 M after 48 hrs by sulforhodamine B assay; set-up: scale not given: the % may be the effect or the level left; procedure, shortened: as §2
[30] = test system: HCC 2998; assay: Growth inhibition of human HCC2998 cells assessed as cell growth at 1 M after 48 hrs by sulforhodamine B assay; set-up: scale not given: the % may be the effect or the level left; procedure, shortened: as §2
[31] = test system: 786-0; assay: Growth inhibition of human 786-0 cells assessed as cell growth at 1 M after 48 hrs by sulforhodamine B assay; set-up: scale not given: the % may be the effect or the level left; procedure, shortened: as §2
[32] = test system: SW-620; assay: Growth inhibition of human SW620 cells assessed as cell growth at 1 M after 48 hrs by sulforhodamine B assay; set-up: scale not given: the % may be the effect or the level left; procedure, shortened: as §3
[33] = test system: DU-145; assay: Growth inhibition of human DU145 cells assessed as cell growth at 1 M after 48 hrs by sulforhodamine B assay; set-up: scale not given: the % may be the effect or the level left; procedure, shortened: as §2
[34] = Growth inhibition of human Hs 578T cells assessed as cell growth at 1 M after 48 hrs by sulforhodamine B assay; set-up: scale not given: the % may be the effect or the level left; procedure, shortened: as §2
[35] = test system: NCI-H23; assay: Growth inhibition of human NCI-H23 cells assessed as cell growth at 1 M after 48 hrs by sulforhodamine B assay; set-up: scale not given: the % may be the effect or the level left; procedure, shortened: as §2
[36] = test system: Escherichia coli; assay: Antimicrobial activity against Escherichia coli at 1 to 5 ug/ml by agar well diffusion method; procedure, shortened: as §1
[37] = test system: A498; assay: Growth inhibition of human A498 cells assessed as cell growth at 1 M after 48 hrs by sulforhodamine B assay; set-up: scale not given: the % may be the effect or the level left; procedure, shortened: as §2

Row | SMILES | ED50 [1] [µg/kg] | diameter of the inhibition zone (DIZ) [2] [cm] | Activity [3] [%] | Activity [4] [%] | Activity [5] [%] | Activity [6] [%] | Activity [7] [%] | Activity [8] [%] | Activity [9] [%] | diameter of the inhibition zone (DIZ) [10] [cm] | Activity [11] [%] | Activity [12] [%] | Activity [13] [%] | Activity [14] [%] | Activity [15] [%] | diameter of the inhibition zone (DIZ) [16] [cm] | Activity [17] [%] | Activity [18] [%] | Activity [19] [%] | Activity [20] [%] | further results
1 | CC(=O)c1ccc(N/N=C(\C(=O)c2ccc(Cl)cc2)c2nc(C)cc(=O)[nH]2)cc1 | 0.698 | 0 | 94.2 | 105.04 | 96.72 | 95.91 | 110.47 | 80.29 | 88.4 | 0 | 121.73 | 91.91 | 106.93 | 90.87 | 95.27 | 0 | 94.61 | 88.06 | 90.63 | 95.38 | Activity [21]: 96.78%; Activity [22]: 90.5%; Activity [23]: 115.14%; Activity [24]: 87.61%; Activity [25]: 99.2%; diameter of the inhibition zone (DIZ) [26]: 0 cm; Activity [27]: 93.99%; Activity [28]: 92.95%; Activity [29]: 103.13%; Activity [30]: 111.21%; Activity [31]: 103.17%; Activity [32]: 98.45%; Activity [33]: 95.47%; Activity [34]: 90.12%; Activity [35]: 86.1%; diameter of the inhibition zone (DIZ) [36]: 0 cm; Activity [37]: 97.59%
2 | Cc1ccc(N/N=C(\C(=O)c2ccc(Cl)cc2)c2nc(C)cc(=O)[nH]2)cc1 | 0.173 | 0 | 7.59 | 91.46 | 110.86 | 103.64 | 126.09 | 90.8 | 82.48 | 0 | 116.23 | 85.08 | 117.97 | 85.29 | 115.86 | 0 | 100.03 | 82.73 | 99.08 | 90.05 | Activity [21]: 103.37%; Activity [22]: 95.01%; Activity [23]: 108.59%; Activity [24]: 91.74%; Activity [25]: 116.35%; diameter of the inhibition zone (DIZ) [26]: 0 cm; Activity [27]: 102.57%; Activity [28]: 100.7%; Activity [29]: 105.3%; Activity [30]: 115.84%; Activity [31]: 82.91%; Activity [32]: 93.7%; Activity [33]: 102.09%; Activity [34]: 99.88%; Activity [35]: 111.33%; diameter of the inhibition zone (DIZ) [36]: 0.6 cm; Activity [37]: 107.77%
3 | Cc1cc(=O)[nH]c(/C(=N/Nc2ccccc2)C(=O)c2ccc(Cl)cc2)n1 | 0.211 | 0 | 17.65 | 103.39 | 112.06 | 95.47 | 113.86 | 91.99 | 92.44 | 0 | 105.71 | 96.57 | 110.14 | 92.33 | 98.31 | 0 | 92.54 | 97.08 | 110.63 | 75.72 | Activity [21]: 106.82%; Activity [22]: 92.58%; Activity [23]: 50.74%; Activity [24]: 52.73%; Activity [25]: 110.81%; diameter of the inhibition zone (DIZ) [26]: 0 cm; Activity [27]: 105.88%; Activity [28]: 92.85%; Activity [29]: 108.76%; Activity [30]: 109.1%; Activity [31]: 82.24%; Activity [32]: 94.56%; Activity [33]: 104.88%; Activity [34]: 83.59%; Activity [35]: 105.18%; diameter of the inhibition zone (DIZ) [36]: 0.6 cm; Activity [37]: 83.96%
